For 1 compound, inhibition, IC50 and Activity results are on record in ChEMBL document CHEMBL4130443, “Targeting breast cancer stem cells by novel HDAC3-selective inhibitors” (Eur J Med Chem, 2017).

Activity calls are given as the source filed them. No cut-off for these calls is given here. Some results are limits rather than exact numbers.

Assay [1] has as its target Histone deacetylase 1 (Homo sapiens, UniProt Q13547). Put plainly: Inhibition of human HDAC1 at 1 uM using p53 (379 to 382 residues) derived fluorogenic peptide RHKKAc. A digest of the protocol: (§1)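 Isoform profiling run by a commercial vendor with compounds at 1 µM. Values are percent inhibition, each the average of two determinations.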
The target in assay [2] is Histone deacetylase 2 (Homo sapiens, UniProt Q92769). Put plainly: Inhibition of human HDAC2 using p53 (379 to 382 residues) derived fluorogenic peptide RHKKAc.
Assay [3] addresses Histone deacetylase 3/Nuclear receptor corepressor 2 (HDAC3/NCoR2) (Homo sapiens, UniProt O15379). Put plainly: Inhibition of human HDAC3/NCOR2 using p53 (379 to 382 residues) derived fluorogenic peptide RHKKAc. The class given is protein-complex assay.
For assay [4], the target named is T1, Histone deacetylase 8 (Homo sapiens) (UniProt Q9BY41).
T1 sequence (whole entry): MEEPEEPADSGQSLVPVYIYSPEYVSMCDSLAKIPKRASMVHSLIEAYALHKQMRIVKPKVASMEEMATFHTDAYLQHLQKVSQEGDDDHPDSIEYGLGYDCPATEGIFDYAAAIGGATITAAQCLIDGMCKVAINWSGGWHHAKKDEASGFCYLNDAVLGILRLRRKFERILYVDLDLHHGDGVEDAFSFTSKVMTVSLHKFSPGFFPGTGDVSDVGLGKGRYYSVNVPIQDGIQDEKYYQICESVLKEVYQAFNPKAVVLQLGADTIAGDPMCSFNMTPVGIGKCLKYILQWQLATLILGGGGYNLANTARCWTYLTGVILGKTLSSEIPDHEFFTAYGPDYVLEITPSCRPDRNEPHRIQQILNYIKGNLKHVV
The experiment in a line: Inhibition of human HDAC8 at 1 uM using p53 (379 to 382 residues) derived fluorogenic peptide RHKAcKAc. A digest of the protocol:
as §1

Assay [5] deals with MDA-MB-231. The experiment in a line: Inhibition of colony formation of human MDA-MB-231 cells incubated for 48 hrs by crystal violet staining based assay. To be noted: MDA-MB-231, 48 h.
The target of assay [6] is Histone deacetylase 3 (Homo sapiens) (UniProt O15379). Put plainly: Inhibition of HDAC3 in human MDA-MB-231 cells assessed as reduction in Akt phosphorylation at 0.5 to 5 uM by immunoblotting. The class given is cell-based. A digest of the protocol: (§2)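 Monolayer cells treated in 5% FBS at graded concentrations. Lysed in SDS/EDTA/Tris pH 8.1 buffer, equal protein immunoblotted with primary antibodies 1:1000 overnight at 4°C. Detected by ECL for phospho-Akt, β-catenin and histone H3 pan/H3K9 acetylation.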
(Immunoblotting shows a protein as a band on a membrane.)

The target is the same in assay [7]. Put plainly: Inhibition of HDAC3 in human MDA-MB-231 cells assessed as reduction in beta-catenin expression at 0.5 to 5 uM by immunoblotting. The class given is cell-based. An outline of the steps: as §2
The test system of assay [8] is MDA-MB-231. Put plainly: Induction of tumor growth dela of human MDA-MB-231 cells xenografted in NOD/SCID mouse injected with cells pretreated with 5 uM compound for 48 hrs assessed as reduction in tumor volume at 100 mg/kg, po dosed via gavage once daily starting on day 2 post injection and continuing through day 26. It is filed as functional, organism-based. An outline of the steps:
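Cells pretreated 48 h with 5 µM compound or DMSO, trypsinized and injected at 50,000 cells/0.1 ml in 50% Matrigel into the left 4th inguinal mammary fat pad of female NOD/SCID mice (N = 10 per group). Dosed 100 mg/kg by oral gavage once daily in 0.5% methylcellulose/0.1% Tween 80 in water. Caliper volume = (width² x length) x 0.52. Incidence by log-rank test, volume at day 27 by t-test.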

Sequence of Histone deacetylase 3 (Homo sapiens) (O15379 whole entry): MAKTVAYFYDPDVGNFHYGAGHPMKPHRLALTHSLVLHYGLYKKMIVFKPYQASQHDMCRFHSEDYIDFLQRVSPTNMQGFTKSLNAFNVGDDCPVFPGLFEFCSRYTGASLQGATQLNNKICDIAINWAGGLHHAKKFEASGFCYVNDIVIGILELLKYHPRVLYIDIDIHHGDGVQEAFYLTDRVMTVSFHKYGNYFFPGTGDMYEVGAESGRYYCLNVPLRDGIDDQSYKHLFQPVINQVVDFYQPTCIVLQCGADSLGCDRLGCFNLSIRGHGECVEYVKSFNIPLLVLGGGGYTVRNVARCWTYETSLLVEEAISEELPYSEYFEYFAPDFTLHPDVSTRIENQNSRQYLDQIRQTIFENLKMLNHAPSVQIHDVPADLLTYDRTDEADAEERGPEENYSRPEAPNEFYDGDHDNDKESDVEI
Sequence of Histone deacetylase 3/Nuclear receptor corepressor 2 (HDAC3/NCoR2) (O15379 whole entry, the tested form may be a part): as the sequence (O15379 whole entry) above
Sequence of Histone deacetylase 3/Nuclear receptor corepressor 2 (HDAC3/NCoR2) (Q9Y618 whole entry, further chain, the tested form may be a part): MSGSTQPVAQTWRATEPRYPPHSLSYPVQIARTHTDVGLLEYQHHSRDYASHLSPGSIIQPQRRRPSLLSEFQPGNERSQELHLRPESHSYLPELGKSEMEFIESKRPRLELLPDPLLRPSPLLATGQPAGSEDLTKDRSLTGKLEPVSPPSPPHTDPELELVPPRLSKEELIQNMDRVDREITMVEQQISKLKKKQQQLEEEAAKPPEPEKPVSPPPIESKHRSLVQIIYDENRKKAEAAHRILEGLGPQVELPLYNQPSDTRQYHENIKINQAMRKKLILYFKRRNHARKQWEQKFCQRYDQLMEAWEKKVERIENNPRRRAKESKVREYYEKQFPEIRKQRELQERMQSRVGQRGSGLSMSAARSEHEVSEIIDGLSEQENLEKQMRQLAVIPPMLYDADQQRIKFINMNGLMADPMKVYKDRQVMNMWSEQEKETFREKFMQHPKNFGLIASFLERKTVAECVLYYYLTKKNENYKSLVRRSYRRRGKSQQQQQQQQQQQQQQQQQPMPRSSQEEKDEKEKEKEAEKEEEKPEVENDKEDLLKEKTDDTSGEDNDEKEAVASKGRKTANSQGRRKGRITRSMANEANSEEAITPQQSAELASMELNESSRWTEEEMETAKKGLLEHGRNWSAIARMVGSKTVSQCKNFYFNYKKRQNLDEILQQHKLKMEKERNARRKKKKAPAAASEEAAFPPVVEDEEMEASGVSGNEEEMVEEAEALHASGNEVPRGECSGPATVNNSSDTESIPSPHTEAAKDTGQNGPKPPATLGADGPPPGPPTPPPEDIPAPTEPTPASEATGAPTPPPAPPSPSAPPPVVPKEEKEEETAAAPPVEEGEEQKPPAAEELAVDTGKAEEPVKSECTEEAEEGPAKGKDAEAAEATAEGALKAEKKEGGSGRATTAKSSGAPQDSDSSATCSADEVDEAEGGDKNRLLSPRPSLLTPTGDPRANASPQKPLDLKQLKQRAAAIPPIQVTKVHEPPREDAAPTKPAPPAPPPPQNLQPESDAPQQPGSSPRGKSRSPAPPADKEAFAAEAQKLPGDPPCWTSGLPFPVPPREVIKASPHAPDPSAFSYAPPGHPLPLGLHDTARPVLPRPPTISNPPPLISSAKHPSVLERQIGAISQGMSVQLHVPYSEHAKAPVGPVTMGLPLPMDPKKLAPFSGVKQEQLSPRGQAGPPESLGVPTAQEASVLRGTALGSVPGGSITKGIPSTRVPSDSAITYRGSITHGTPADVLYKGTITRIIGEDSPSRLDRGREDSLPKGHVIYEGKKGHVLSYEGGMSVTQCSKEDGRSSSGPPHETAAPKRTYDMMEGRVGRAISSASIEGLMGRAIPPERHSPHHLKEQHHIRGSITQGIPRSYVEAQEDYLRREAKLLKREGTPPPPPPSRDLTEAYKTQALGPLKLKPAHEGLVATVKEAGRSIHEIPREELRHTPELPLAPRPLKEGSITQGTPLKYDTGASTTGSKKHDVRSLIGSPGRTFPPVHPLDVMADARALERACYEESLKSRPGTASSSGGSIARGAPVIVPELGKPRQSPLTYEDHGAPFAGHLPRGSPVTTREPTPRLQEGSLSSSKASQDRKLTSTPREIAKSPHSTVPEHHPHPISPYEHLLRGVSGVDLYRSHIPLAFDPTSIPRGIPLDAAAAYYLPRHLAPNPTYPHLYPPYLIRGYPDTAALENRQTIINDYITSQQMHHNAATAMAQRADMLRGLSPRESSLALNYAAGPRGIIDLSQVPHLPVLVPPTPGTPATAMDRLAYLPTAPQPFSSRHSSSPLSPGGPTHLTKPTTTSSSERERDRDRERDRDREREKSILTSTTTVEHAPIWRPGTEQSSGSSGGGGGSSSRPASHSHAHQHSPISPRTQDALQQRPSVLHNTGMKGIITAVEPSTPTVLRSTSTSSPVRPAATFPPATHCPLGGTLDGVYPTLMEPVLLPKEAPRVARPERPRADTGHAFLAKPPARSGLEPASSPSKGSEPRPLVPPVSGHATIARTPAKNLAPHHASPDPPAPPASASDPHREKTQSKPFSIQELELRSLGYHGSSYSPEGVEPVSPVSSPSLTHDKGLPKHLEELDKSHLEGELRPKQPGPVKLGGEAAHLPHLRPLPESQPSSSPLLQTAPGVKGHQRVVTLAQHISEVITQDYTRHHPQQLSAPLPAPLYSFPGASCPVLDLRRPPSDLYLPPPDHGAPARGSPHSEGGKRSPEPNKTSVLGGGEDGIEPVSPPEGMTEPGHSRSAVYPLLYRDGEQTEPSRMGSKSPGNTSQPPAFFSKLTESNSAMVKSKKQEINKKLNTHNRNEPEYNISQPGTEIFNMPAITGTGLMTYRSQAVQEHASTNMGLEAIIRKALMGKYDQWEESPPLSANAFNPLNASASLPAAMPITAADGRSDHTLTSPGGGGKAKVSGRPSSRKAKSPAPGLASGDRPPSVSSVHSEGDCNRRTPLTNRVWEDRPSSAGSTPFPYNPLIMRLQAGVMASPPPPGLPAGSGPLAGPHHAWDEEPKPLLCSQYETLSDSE
Sequence of Histone deacetylase 2 (Q92769 whole entry, the tested form may be a part): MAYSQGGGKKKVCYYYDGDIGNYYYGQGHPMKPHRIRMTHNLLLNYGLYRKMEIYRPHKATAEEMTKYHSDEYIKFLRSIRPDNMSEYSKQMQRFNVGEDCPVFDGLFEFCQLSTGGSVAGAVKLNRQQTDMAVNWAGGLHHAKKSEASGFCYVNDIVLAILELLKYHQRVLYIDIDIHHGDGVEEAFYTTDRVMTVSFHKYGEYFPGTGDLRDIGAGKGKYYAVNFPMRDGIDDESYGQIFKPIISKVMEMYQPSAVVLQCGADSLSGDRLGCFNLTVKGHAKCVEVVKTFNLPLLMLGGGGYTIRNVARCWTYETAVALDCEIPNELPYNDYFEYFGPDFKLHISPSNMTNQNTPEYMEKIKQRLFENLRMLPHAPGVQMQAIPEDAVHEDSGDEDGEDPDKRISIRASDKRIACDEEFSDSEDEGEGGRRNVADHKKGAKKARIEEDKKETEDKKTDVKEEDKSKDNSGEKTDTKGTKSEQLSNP
Sequence of Histone deacetylase 1 (Q13547 whole entry, the tested form may be a part, canonical isoform): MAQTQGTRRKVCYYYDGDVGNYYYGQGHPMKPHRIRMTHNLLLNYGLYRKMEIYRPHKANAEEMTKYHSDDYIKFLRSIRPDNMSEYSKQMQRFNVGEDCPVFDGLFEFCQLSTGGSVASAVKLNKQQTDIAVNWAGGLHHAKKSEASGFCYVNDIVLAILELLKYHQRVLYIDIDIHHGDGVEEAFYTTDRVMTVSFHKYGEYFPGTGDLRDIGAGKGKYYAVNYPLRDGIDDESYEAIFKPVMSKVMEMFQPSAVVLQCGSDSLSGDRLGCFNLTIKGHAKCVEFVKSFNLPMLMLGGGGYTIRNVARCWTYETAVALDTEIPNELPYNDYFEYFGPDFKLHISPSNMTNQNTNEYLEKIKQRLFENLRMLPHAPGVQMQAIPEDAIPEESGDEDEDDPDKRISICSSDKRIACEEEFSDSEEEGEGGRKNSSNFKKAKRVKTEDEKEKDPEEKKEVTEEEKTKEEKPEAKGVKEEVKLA

`CC(C)(C(=O)Nc1ccc(C(=O)Nc2ccc(F)cc2N)cc1)c1ccccc1`: the inhibition (as a rule, the drop in the measured response relative to a control, in per cent) in assay [1] is 8%; in assay [4], 0%; in assay [6] it was “Dose-dependent effect”; in assay [7] it was “Dose-dependent effect”. Further, the IC50 (commonly the point on the concentration scale where inhibition reaches its midpoint) in assay [2] was > 10 µM; in assay [3] it was 0.35 µM; in assay [5], 0.5 to 1 µM. Besides, the result in assay [8] was Active.
